Source: PubChem BioAssay (The Scripps Research Institute Molecular Screening Center)
PRMT1 FP inh: PRMT1 methyltransferase inhibitors, primary screen, biochemical, fluorescence polarization | Protein arginine N-methyltransferase 1 (Homo sapiens), Q99873 | recombinant PRMT1, activity-based probe fluorescence polarization | inhibition, % at 2.79 µM | 370,000 compounds, 1.3% hits | AID 652257, 2013;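 active = inhibition above about 21% made by adding two undisclosed values, limit read from the data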
TCR CD3 inh: inhibitors of human TCR-CD3 interaction, primary screen, biochemical, fluorescence, TAMRA-labeled TCR probe | AID 651800, 2012 | 360,000 compounds, 0.37% hits | inhibition, % at 9.4 µM | T-cell receptor (TCR); in the data active = inhibition above about 19%;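 also: recombinant mutant TCR 2C K166C tagged with TAMRA read by polarization; 0% = receptor in buffer alone and 100% = receptor with positive control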
mABHD4 FP: ABHD4 inhibitors, primary screen, biochemical, fluorescence polarization, mouse. purified mABHD4, FP-Rh probe fluorescence polarization. inhibition, % at 8.92 µM. 370,000 compounds, 0.54% hits. (Lyso)-N-acylphosphatidylethanolamine lipase (Mus musculus), Q8VD66;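 active = inhibition exceeding the mean over every tested compound plus 3 SD, cut at about 30% in these data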;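 also: 0% = plate median of compound wells and 100% = S159A mutant with DMSO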
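Assay system: mABHD4 protein; medium: HEPES pH 7.0, NaCl, Pluronic buffer; dosing: 8.92 µM, single dose; schedule: 45 min + 60 min at 25 °C; signal: FP readout, ex 525 nm / em 598 nm; read-out: normalized percent inhibition of probe labeling; repeats: single replicate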
SIAE primary: human SIAE inhibitors, primary screen, biochemical, fluorescence polarization, FP-Rh probe, 1536-well HTS; AID 1053197, 2014; SIAE FP-Rh probe binding; 370,000 compounds, 0.69% hits; inhibition, % at 9.66 µM;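 active = inhibition above a cutoff: mean of compounds within the control limits plus 3 SD of those, cut at about 17% in these data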;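 also: 0% = plate median of compound wells and 100% = probe without SIAE protein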
HTRA1 inhibitor: HTRA1 serine protease inhibitors, primary screen, biochemical, fluorescence polarization, HTS | inhibition, % at 5.96 µM | recombinant HTRA1, FP-rhodamine activity-based probe | 340,000 compounds, 0.5% hits | AID 504803, 2011; in the data active = inhibition above about 36%;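 also: 0% = enzyme with DMSO and 100% = wells lacking enzyme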
Target sequence (Q92743 whole entry, looked up): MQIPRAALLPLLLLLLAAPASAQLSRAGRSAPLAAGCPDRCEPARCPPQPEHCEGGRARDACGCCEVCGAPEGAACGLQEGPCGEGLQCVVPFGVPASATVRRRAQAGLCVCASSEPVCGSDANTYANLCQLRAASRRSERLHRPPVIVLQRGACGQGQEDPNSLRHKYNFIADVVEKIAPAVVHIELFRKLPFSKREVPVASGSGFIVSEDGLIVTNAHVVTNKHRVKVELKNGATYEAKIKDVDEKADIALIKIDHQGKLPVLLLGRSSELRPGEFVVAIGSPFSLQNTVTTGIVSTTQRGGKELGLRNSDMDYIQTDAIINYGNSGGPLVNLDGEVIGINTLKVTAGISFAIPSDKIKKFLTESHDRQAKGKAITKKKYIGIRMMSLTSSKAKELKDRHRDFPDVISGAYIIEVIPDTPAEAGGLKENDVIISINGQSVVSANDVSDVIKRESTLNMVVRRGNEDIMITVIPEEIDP
HTRA1 conf: HTRA1 protease inhibitors, retest, confirmation, biochemical, fluorescence polarization; shares compounds with HTRA1 inhibitor; recombinant HTRA1, FP-rhodamine activity-based probe; inhibition, % at 5.96 µM; 1,600 compounds, 66% hits;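 active = mean inhibition over three repeats above a set limit taken from the earlier primary screen, cut at about 37% in these data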;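 also: 0% = HTRA1 with DMSO and 100% = wells lacking HTRA1; inhibitors block probe binding so polarization drops and inhibition rises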
* = called active by the depositor. The list is not random: actives were taken first. Their share in the collection is about 2.6%.

What do the screens show for `c1ccc(N2CCN(c3nc(-c4ccccn4)nc4ccccc34)CC2)cc1`?
PRMT1 FP inh: -3; TCR CD3 inh: -1; mABHD4 FP: 7; SIAE primary: -1; HTRA1 inhibitor: 40*; HTRA1 conf: 28

How did Cc1ccc(NC(=S)N/N=C/c2ccc([N+](=O)[O-])s2)cc1 do in these assays?
PRMT1 FP inh: 0; TCR CD3 inh: -9; mABHD4 FP: 3; SIAE primary: 8; HTRA1 inhibitor: 59*; HTRA1 conf: 59*

What do the screens show for `Cn1[nH]cc(C=NC(N)=O)c1=O`?
PRMT1 FP inh: -2; TCR CD3 inh: -2; mABHD4 FP: 7; SIAE primary: 3; HTRA1 inhibitor: 47*; HTRA1 conf: 1

How did CC(=O)Nc1ccc(/C=C/COC(C)=O)cc1C do in these assays?
PRMT1 FP inh: -1; mABHD4 FP: 0; SIAE primary: -4

How did NS(=O)(=O)c1ccc(N=Nc2ccc(O)c3ncccc23)cc1 do in these assays?
PRMT1 FP inh: 7; TCR CD3 inh: -8; mABHD4 FP: 13; SIAE primary: 5; HTRA1 inhibitor: 52*; HTRA1 conf: 37*

How did COc1cccc(/C=N/Nc2ncnc3c2ncn3Cc2ccccc2)c1O do in these assays?
PRMT1 FP inh: -2; TCR CD3 inh: 17; mABHD4 FP: 25; SIAE primary: 3; HTRA1 inhibitor: 41*; HTRA1 conf: 47*

What do the screens show for `COc1ccc2c(c1)CCCN2C(=O)C1CCCN(S(=O)(=O)c2cc(OC)ccc2OC)C1` (stereo not given)?
PRMT1 FP inh: 0; mABHD4 FP: -4; SIAE primary: -1

What do the screens show for `C=CCN(Cc1ccccc1)C(C#CC(=C)C)Cc1ccccc1` (stereo not given)?
PRMT1 FP inh: -2; mABHD4 FP: -2; SIAE primary: 5

What do the screens show for `CCCN1CCS(=O)(=O)N(Cc2cn(Cc3ccc(OC)cc3)nn2)C(C(=O)OC)C1` (stereo not given)?
PRMT1 FP inh: -2; mABHD4 FP: -1; SIAE primary: 4

How did COc1cccc2nc3cc(C)c(C)cc3nc12 do in these assays?
PRMT1 FP inh: 7; TCR CD3 inh: 7; mABHD4 FP: 28; SIAE primary: 11; HTRA1 inhibitor: 48*; HTRA1 conf: 6

What do the screens show for `Cn1c(CNc2ccccc2F)nc2ccccc21`?
PRMT1 FP inh: -3; mABHD4 FP: -1; SIAE primary: 2

What do the screens show for `CCCCNC(=O)C[C@H]1C[C@@]2(C(=O)OC)C(=C[C@H](C3CCCC3)O[C@@H]2C)N(Cc2ccc(Cl)cc2Cl)C1=O`?
PRMT1 FP inh: 3; mABHD4 FP: -9; SIAE primary: -1

How did Cc1cc(C)c(S(=O)(=O)/N=C2\C=C(Nc3ccc(C(=O)O)cc3)C(=O)c3ccccc32)c(C)c1 do in these assays?
PRMT1 FP inh: 14; TCR CD3 inh: 3; mABHD4 FP: 71*; SIAE primary: 18*; HTRA1 inhibitor: 60*; HTRA1 conf: 52*

What do the screens show for `COCCCN1CCC2(CCC(c3ccccc3)CC2)C1=O` (stereo not given)?
PRMT1 FP inh: 0; mABHD4 FP: 2; SIAE primary: 4

Results for O=C(N/N=C/c1ccc(O)c(Br)c1)c1cc2c(ccc3ccccc32)o1 ?
PRMT1 FP inh: -3; TCR CD3 inh: -12; mABHD4 FP: -3; SIAE primary: 1; HTRA1 inhibitor: -4

How did N#C/C(=C/c1cn(-c2ccccc2)nc1-c1cccc(S(=O)(=O)N2CCCC2)c1)C(=O)NCc1ccco1 do in these assays?
PRMT1 FP inh: 6; TCR CD3 inh: 1; mABHD4 FP: -12; SIAE primary: -20; HTRA1 inhibitor: -38

Results for Cc1cccc2sc(NNC(=O)c3ccc(S(=O)(=O)N4CC(C)CC(C)C4)cc3)nc12 (stereo not given) ?
PRMT1 FP inh: 2; TCR CD3 inh: 1; mABHD4 FP: -2; SIAE primary: 7; HTRA1 inhibitor: 60*; HTRA1 conf: 41*

What do the screens show for `Cc1cccc(NC(=O)NNS(=O)(=O)c2ccc(F)cc2)c1`?
PRMT1 FP inh: -1; TCR CD3 inh: 3; mABHD4 FP: -1; SIAE primary: -1; HTRA1 inhibitor: 3
